Experimental data: ChEMBL document CHEMBL4825747, “A Retrospective Look at the Impact of Binding Site Environment on the Optimization of TRPA1 Antagonists” (ACS Med Chem Lett, 2021)
Values after ≈ are worked out from the molar mass of the structure shown.

Assays:
[1] = target: Transient receptor potential cation channel subfamily A member 1 (Homo sapiens, UniProt O75762); assay: Antagonist activity at human TRPA1 expressed in CHO cells measured by calcium based FLIPR assay; assay type: cell-based
Chain of Transient receptor potential cation channel subfamily A member 1 (Homo sapiens, UniProt O75762) (O75762 whole entry): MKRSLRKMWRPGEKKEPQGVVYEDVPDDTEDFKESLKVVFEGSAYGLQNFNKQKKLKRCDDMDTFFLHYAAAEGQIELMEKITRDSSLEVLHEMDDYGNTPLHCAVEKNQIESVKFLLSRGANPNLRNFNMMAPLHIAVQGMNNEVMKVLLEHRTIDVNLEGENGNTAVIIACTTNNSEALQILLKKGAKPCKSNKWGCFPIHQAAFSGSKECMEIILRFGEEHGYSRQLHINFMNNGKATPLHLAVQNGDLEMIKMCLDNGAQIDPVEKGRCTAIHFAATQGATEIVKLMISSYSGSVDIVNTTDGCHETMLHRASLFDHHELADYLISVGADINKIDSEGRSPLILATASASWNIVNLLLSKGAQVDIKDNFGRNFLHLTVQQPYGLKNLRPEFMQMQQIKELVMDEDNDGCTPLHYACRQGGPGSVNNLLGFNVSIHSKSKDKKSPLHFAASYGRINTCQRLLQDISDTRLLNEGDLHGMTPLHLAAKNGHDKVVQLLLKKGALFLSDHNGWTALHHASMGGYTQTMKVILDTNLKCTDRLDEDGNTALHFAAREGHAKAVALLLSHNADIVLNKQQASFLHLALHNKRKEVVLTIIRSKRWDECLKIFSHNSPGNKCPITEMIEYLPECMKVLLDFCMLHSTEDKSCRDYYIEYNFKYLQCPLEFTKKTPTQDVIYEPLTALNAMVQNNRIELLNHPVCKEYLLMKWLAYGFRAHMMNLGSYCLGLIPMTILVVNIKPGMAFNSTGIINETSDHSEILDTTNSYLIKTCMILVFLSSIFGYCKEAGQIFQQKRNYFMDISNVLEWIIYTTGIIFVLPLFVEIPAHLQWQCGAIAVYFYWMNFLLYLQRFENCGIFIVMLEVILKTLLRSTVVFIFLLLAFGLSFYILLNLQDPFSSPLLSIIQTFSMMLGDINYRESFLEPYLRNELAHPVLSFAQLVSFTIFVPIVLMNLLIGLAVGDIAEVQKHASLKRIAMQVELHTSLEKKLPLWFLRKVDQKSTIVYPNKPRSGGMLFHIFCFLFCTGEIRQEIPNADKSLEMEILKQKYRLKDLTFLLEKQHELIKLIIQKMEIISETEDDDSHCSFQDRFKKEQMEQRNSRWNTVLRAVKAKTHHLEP

[2] = target: Transient receptor potential cation channel subfamily A member 1 (Rattus norvegicus, UniProt Q6RI86); assay: Antagonist activity at rat TRPA1
Chain of Transient receptor potential cation channel subfamily A member 1 (Rattus norvegicus, UniProt Q6RI86) (Q6RI86 whole entry): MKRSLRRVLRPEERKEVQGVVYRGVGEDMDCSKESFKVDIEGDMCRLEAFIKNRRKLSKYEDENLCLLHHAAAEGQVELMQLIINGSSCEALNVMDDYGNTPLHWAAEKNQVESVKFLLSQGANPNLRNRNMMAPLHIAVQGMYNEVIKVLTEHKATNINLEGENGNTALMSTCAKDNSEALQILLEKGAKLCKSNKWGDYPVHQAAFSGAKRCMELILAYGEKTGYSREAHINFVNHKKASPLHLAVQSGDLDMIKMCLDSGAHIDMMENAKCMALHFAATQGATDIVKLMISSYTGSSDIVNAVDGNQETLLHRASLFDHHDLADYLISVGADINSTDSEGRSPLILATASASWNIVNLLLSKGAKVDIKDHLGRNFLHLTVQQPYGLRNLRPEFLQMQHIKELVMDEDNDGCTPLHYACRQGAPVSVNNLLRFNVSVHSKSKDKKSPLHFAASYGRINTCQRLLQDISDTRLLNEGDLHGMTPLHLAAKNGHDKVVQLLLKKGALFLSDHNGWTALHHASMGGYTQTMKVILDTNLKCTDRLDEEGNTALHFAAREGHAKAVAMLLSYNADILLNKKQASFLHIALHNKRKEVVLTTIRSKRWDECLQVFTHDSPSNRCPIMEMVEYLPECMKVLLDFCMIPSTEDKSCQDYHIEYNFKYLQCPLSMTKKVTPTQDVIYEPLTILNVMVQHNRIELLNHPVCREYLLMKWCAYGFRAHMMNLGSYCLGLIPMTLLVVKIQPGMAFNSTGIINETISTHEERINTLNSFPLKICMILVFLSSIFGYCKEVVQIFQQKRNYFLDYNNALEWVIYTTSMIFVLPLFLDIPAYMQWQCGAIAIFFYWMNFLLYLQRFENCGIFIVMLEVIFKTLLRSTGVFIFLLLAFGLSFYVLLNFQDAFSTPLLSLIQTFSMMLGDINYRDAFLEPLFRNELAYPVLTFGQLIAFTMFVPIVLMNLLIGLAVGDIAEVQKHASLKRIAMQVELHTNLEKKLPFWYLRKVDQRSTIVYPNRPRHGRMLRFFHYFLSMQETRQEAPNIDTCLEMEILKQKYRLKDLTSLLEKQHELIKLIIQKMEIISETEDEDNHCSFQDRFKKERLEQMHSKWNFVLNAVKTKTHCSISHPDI
Method in brief: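 In vitro potency read in a CHO cell line-based fluorometric imaging plate reader (FLIPR) Ca2+ assay against the rat TRPA1 channel.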

[3] = target: Transient receptor potential cation channel subfamily A member 1 (Rattus norvegicus) (UniProt Q6RI86); assay: In vivo antagonist activity at TRPA1 in AITC-induced rat pain model assessed as reduction in pain behaviour when administered orally; assay type: functional, organism-based
Chain of Transient receptor potential cation channel subfamily A member 1 (Rattus norvegicus) (Q6RI86 whole entry): as above

[4] = Kinetic solubility of the compound; assay type: physicochemical; settings: for solubility kinetic: read-out: Kinetic_solubility
[5] = Plasma clearance in rat at 1 mg/kg; assay type: ADME, organism-based
[6] = Unbound clearance in rat at 1 mg/kg; assay type: ADME, organism-based; settings: in vivo
[7] = Volume of distribution at steady state in rat at 1 mg/kg; assay type: ADME, organism-based; settings: in vivo, read-out: Vdss
[8] = Unbound volume of distribution at steady state in rat at 1 mg/kg; assay type: ADME, organism-based; settings: in vivo
[9] = Half life in rat at 1 mg/kg; assay type: ADME, organism-based; settings: in vivo
[10] = Protein binding in rat plasma incubated for 4 hrs; assay type: ADME, cell-free; settings: read-out: PPB (converted)
Method in brief: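 Rat plasma protein binding was determined after 4 h compound incubation rather than the standard 24 h, because of compound instability in rat plasma.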

[11] = Ratio of fEC50 for in vivo antagonist activity at TRPA1 in AITC-induced rat pain model assessed as reduction in pain behaviour when administered orally to IC50 for antagonist activity at rat TRPA1; assay type: organism-based; settings: po
Method in brief: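 The in vivo value comes from the oral-dose rat AITC paw-injection model at Tmax, scoring flinching and licking against measured exposures across animals. The in vitro comparator is rat TRPA1 antagonism in a CHO cell-based FLIPR Ca2+ assay.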

[12] = Permeability across apical to basolateral membrane in MDCK cells; assay type: ADME, cell-based, Canis lupus familiaris; settings: dog, read-out: permeability
[13] = Plasma clearance in rat at 0.5 mg/kg; assay type: ADME, organism-based
[14] = Unbound clearance in rat at 0.5 mg/kg; assay type: ADME, organism-based; settings: in vivo
[15] = Volume of distribution at steady state in rat at 0.5 mg/kg; assay type: ADME, organism-based; settings: in vivo, read-out: Vdss
[16] = Unbound volume of distribution at steady state in rat at 0.5 mg/kg; assay type: ADME, organism-based; settings: in vivo
[17] = Half life in rat at 0.5 mg/kg; assay type: ADME, organism-based; settings: in vivo
[18] = Lipophilicity, log D of the compound at pH 7.4; assay type: physicochemical; settings: buffer

Row | IC50 [1] [nM] | IC50 [2] [nM] | fEC50 [3] [nM] | Kinetic_solubility [4] [µM] | clearance [5] [mL/min/kg] | CL free [6] [mL/min/kg] | Vd [7] [L/kg] | fVdss [8] [L/kg] | half-life [9] [h] | fraction unbound at 4 h [10] | Ratio [11] | Papp A→B [12] [×10⁻⁶ cm/s] | solubility kinetic [4] [µM] | clearance [13] [mL/min/kg] | CL free [14] [mL/min/kg] | Vd [15] [L/kg] | fVdss [16] [L/kg] | half-life [17] [h] | logD [18] | SMILES
1 | 1.6 | 10 | 3.7 | 7 | 7.7 | 642 | 5.6 | 467 | 9.8 | 0.012 | 0.37 | 27.5 |  |  |  |  |  |  |  | C[C@H]1[C@H](F)C[C@@H](C(=O)NCc2cc(-c3cnc(C(F)(F)F)nc3)ncc2C(F)(F)F)N1S(=O)(=O)c1ccc(F)cc1
2 | 8.4 |  | 60 |  |  | 157 | 2.6 | 93 |  | 0.028 | 1.7 |  | < 1 |  |  |  |  |  |  | C[C@H]1[C@H](F)C[C@@H](C(=O)NCc2cc(-c3cnc(C(F)(F)F)nc3)ncc2F)N1S(=O)(=O)c1ccc(F)cc1
3 |  | 1600 |  |  |  |  |  |  |  | 0.052 |  |  |  | 10 | 192 | 2.2 | 42 | 2.6 |  | C[C@H]1[C@H](F)C[C@@H](C(=O)NCc2cc(-c3ccc(C(F)(F)F)nc3)ncn2)N1S(=O)(=O)c1ccc(F)cc1
4 |  | 7.4 | 53 |  |  | 89 |  | 11 |  | 0.192 |  |  | 120 (≈ 49.5 µg/mL) |  |  |  |  |  | 1.8 | Cn1cnc2ncn(Cc3nc([C@@H]4CO[C@@H](c5ccc(Cl)cc5)C4)no3)c(=O)c21
5 |  | 390 |  |  |  |  |  |  |  | 0.075 |  | 16.5 | 98 (≈ 53.2 µg/mL) | 6.4 | 85 | 1.1 | 15 | 2 |  | C[C@H]1[C@H](F)C[C@@H](C(=O)NCc2cc(-c3cnc(C(F)(F)F)nc3)ncn2)N1S(=O)(=O)c1ccc(F)cc1

Further lines, the molecule ahead of its results:

Row | SMILES | IC50 [1] [nM] | IC50 [2] [nM] | fEC50 [3] [nM] | Kinetic_solubility [4] [µM] | clearance [5] [mL/min/kg] | CL free [6] [mL/min/kg] | Vd [7] [L/kg] | fVdss [8] [L/kg] | half-life [9] [h] | fraction unbound at 4 h [10] | Ratio [11] | Papp A→B [12] [×10⁻⁶ cm/s] | solubility kinetic [4] [µM] | clearance [13] [mL/min/kg] | CL free [14] [mL/min/kg] | Vd [15] [L/kg] | fVdss [16] [L/kg] | half-life [17] [h] | logD [18]
6 | Cn1cnc2ncn(Cc3nc([C@H]4[C@@H]5CN(c6cccc(Cl)c6)C[C@@H]54)no3)c(=O)c21 | 2.9 | 7.9 | 7.9 | 2 |  | 214 |  | 110 |  | 0.021 | 1 |  |  |  |  |  |  |  | 2.9
7 | Cn1cnc2ncn(Cc3nn(C[C@H](F)c4ccc(Cl)cc4)c(=O)o3)c(=O)c21 | 20 | 18 | 390 |  |  | 45 |  | 3.4 | 1.5 | 0.381 | 22 |  |  |  |  |  |  |  | 1.2
8 | Cn1cnc2ncn(Cc3nn([C@H]4C[C@H](c5ccc(Cl)cc5)C4)c(=O)o3)c(=O)c21 |  | 14 | 49 |  | 10 | 123 | 2.3 | 28 | 2.7 | 0.081 |  | 6.4 | 15 (≈ 6.19 µg/mL) |  |  |  |  |  | 2.4
